Measurements as given in ChEMBL document CHEMBL1132569.

What was measured:
[1] = target: T1, Muscarinic acetylcholine receptor M4 (Homo sapiens) (UniProt P08173); assay: Binding affinity at the NMS liganded human muscarinic acetylcholine receptor M4 was estimated as log affinity (log1/M)
T1 sequence (whole entry): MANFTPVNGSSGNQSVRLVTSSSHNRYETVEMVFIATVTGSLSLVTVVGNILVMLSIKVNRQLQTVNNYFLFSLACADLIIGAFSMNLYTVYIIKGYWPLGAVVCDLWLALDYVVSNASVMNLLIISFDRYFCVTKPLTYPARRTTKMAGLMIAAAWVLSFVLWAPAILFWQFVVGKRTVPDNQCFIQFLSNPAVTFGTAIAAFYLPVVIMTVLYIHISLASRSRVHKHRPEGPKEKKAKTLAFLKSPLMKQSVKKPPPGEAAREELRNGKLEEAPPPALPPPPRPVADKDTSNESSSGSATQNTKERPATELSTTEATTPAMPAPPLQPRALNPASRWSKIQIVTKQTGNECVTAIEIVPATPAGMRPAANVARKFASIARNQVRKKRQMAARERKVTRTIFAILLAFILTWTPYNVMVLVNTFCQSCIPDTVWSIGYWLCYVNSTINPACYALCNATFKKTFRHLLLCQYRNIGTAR
Outline: (§1)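 Equilibrium runs were ≥2 h with 2 × 10⁻⁴ M GTP and 0.1–0.7 nM ³H-NMS. Nonspecific binding was defined with 10⁻⁶ M QNB, and bound ligand was filtered and counted. Log affinities came from semiquantitative plus off-rate, quantitative equilibrium, or nonequilibrium assays, fitted by nonlinear least squares to the allosteric ternary complex model.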

[2] = target: T1, Muscarinic acetylcholine receptor M4 (Homo sapiens); assay: Binding affinity at the unliganded human muscarinic acetylcholine receptor M4 was estimated as log affinity (log1/M); outline: as §1
[3] = target: T1, Muscarinic acetylcholine receptor M4 (Homo sapiens); assay: Cooperativity with NMS at human muscarinic acetylcholine receptor M4
Outline: (§2)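 Equilibrium ³H-NMS binding in CHO membranes expressing human m1–m5 receptors was measured with and without ACh, alone and with three agent concentrations. Data were converted to affinity ratios, meaning apparent primary-ligand affinity with agent divided by affinity without it.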

[4] = target: T1, Muscarinic acetylcholine receptor M4 (Homo sapiens); assay: Cooperativity with acetylcholine at human muscarinic acetylcholine receptor M4; outline: as §2
[5] = target: Muscarinic acetylcholine receptor M3 (Homo sapiens) (UniProt P20309); assay: Cooperativity with NMS at human muscarinic acetylcholine receptor M3; outline: as §2
Chain of Muscarinic acetylcholine receptor M3 (Homo sapiens) (P20309 whole entry, looked up): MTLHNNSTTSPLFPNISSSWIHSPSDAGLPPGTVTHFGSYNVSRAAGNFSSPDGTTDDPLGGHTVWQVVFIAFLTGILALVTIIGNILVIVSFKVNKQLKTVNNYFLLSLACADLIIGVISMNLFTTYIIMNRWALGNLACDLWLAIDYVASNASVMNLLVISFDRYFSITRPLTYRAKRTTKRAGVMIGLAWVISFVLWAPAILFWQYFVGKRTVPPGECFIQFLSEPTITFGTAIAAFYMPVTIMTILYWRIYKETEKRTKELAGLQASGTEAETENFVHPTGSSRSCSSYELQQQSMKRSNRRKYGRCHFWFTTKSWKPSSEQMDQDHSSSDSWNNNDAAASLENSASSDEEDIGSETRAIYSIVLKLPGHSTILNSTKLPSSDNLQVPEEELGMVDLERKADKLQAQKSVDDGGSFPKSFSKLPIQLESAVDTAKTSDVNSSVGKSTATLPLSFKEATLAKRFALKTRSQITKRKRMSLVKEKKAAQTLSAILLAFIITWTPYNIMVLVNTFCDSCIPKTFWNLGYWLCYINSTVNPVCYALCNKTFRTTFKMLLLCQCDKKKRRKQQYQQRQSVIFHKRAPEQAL

[6] = target: Muscarinic acetylcholine receptor M3 (Homo sapiens) (UniProt P20309); assay: Cooperativity with acetylcholine at human muscarinic acetylcholine receptor M3; outline: as §2
[7] = target: Muscarinic acetylcholine receptor M3 (Homo sapiens) (UniProt P20309); assay: Binding affinity at the NMS liganded human muscarinic acetylcholine receptor M3 was estimated as log affinity (log1/M); outline: as §1
[8] = target: Muscarinic acetylcholine receptor M3 (Homo sapiens) (UniProt P20309); assay: Binding affinity at the unliganded human muscarinic acetylcholine receptor M3 was estimated as log affinity (log1/M); outline: as §1
[9] = target: T2, Muscarinic acetylcholine receptor M5 (Homo sapiens) (UniProt P08912); assay: Binding affinity at the NMS liganded human muscarinic acetylcholine receptor M5 was estimated as log affinity (log1/M); outline: as §1
T2 sequence (whole entry): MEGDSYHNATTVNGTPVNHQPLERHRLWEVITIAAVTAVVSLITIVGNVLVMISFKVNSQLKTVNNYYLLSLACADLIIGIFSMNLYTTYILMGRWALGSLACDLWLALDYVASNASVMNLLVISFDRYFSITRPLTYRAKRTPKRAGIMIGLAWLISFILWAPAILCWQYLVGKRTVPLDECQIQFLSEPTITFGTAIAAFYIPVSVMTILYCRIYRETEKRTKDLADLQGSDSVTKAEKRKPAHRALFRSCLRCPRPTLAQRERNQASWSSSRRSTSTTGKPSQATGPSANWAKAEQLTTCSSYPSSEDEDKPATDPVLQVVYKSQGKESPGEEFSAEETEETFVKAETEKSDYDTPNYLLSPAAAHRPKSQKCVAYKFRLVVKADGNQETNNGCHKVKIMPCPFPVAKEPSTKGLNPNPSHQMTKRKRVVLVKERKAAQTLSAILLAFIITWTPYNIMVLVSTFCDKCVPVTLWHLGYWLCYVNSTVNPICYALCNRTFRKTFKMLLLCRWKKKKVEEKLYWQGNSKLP

[10] = target: T2, Muscarinic acetylcholine receptor M5 (Homo sapiens); assay: Binding affinity at the unliganded Muscarinic acetylcholine receptor M5 was estimated as log affinity (log1/M); outline: as §1
[11] = target: T2, Muscarinic acetylcholine receptor M5 (Homo sapiens); assay: Cooperativity with NMS at Muscarinic acetylcholine receptor M5; outline: as §2
[12] = target: T2, Muscarinic acetylcholine receptor M5 (Homo sapiens); assay: Cooperativity with acetylcholine at Muscarinic acetylcholine receptor M5; outline: as §2
[13] = target: T3, Muscarinic acetylcholine receptor M2 (Homo sapiens) (UniProt P08172); assay: Binding affinity at the NMS liganded human muscarinic acetylcholine receptor M2 was estimated as log affinity (log1/M); outline: as §1
T3 sequence (whole entry): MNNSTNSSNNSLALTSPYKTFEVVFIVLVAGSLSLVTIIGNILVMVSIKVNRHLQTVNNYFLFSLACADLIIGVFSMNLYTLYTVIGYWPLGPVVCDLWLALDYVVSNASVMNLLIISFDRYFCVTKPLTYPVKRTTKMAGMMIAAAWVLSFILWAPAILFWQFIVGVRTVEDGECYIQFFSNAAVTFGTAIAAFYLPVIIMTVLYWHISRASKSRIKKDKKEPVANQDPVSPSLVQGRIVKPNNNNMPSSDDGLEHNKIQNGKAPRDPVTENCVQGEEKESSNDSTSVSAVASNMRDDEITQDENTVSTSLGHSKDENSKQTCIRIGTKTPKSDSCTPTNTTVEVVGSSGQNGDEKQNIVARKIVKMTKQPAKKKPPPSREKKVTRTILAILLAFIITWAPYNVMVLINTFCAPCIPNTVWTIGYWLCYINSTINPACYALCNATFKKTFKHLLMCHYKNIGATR

[14] = target: T3, Muscarinic acetylcholine receptor M2 (Homo sapiens); assay: Binding affinity at the unliganded human muscarinic acetylcholine receptor M2 was estimated as log affinity (log1/M); outline: as §1
[15] = target: T3, Muscarinic acetylcholine receptor M2 (Homo sapiens); assay: Cooperativity with NMS at human muscarinic acetylcholine receptor M2; outline: as §2
[16] = target: T3, Muscarinic acetylcholine receptor M2 (Homo sapiens); assay: Cooperativity with acetylcholine at human muscarinic acetylcholine receptor M2; outline: as §2
[17] = target: T4, Muscarinic acetylcholine receptor M1 (Homo sapiens) (UniProt P11229); assay: Binding affinity at the NMS liganded human muscarinic acetylcholine receptor M1 was estimated as log affinity (log1/M); outline: as §1
T4 sequence (whole entry): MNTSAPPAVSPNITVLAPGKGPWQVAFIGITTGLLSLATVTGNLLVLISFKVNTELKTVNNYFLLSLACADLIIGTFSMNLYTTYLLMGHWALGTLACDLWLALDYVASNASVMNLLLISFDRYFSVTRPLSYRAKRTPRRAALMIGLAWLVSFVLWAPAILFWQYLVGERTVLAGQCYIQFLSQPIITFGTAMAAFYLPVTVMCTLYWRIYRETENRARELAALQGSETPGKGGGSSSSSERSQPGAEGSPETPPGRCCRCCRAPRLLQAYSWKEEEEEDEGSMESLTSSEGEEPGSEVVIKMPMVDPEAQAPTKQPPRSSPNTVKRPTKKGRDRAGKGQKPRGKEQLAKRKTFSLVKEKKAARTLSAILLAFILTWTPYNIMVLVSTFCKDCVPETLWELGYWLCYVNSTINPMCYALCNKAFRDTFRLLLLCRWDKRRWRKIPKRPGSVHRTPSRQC

[18] = target: T4, Muscarinic acetylcholine receptor M1 (Homo sapiens); assay: Binding affinity at the unliganded human muscarinic acetylcholine receptor M1 was estimated as log affinity (log1/M); outline: as §1
[19] = target: T4, Muscarinic acetylcholine receptor M1 (Homo sapiens); assay: Cooperativity with NMS at human muscarinic acetylcholine receptor M1; outline: as §2
[20] = target: T4, Muscarinic acetylcholine receptor M1 (Homo sapiens); assay: Cooperativity with acetylcholine at human muscarinic acetylcholine receptor M1; outline: as §2

Row | Structure (SMILES) | Affinity [1] | Affinity [2] | Cooperativity [3] | Cooperativity [4] | Cooperativity [5] | Cooperativity [6] | Affinity [7] | Affinity [8] | Affinity [9] | Affinity [10] | Cooperativity [11] | Cooperativity [12] | Affinity [13] | Affinity [14] | Cooperativity [15] | Cooperativity [16] | Affinity [17] | Affinity [18] | Cooperativity [19] | Cooperativity [20]
1 | COc1cc2c(cc1OC)[C@@]13CC[N+]4(C)CC5=CCO[C@H]6CC(=O)N2[C@H]1[C@H]6[C@H]5C[C@@H]34 (some centres undefined) | 4.4 | 4.3 | 1.19 | 0.8 | 1.19 | 2 | 3.6 | 3.5 | 2.9 | 3.3 | 0.8 | < 0.2 | 4.5 | 4 | > 2 | 0.8 | 4 | 4 | 1.19 | 0.8
2 | COc1cc2c(cc1OC)[C@@]13CCN4CC5=CCO[C@H]6CC(=O)N2[C@H]1[C@H]6[C@H]5C[C@H]43 | 4.5 | 4.8 | 0.8 | 0.8 | 0.8 | 0.8 | 2.9 | 3.5 | 3.3 | 4.3 | < 0.2 | < 0.2 | 4.7 | 4.5 | 2 | 0.8 | 4.5 | 4.6 | 1.19 | 2
3 | COc1cc2c(cc1OC)[C@@]13CC[N+]4(CCl)CC5=CCO[C@H]6CC(=O)N2[C@H]1[C@H]6[C@H]5C[C@@H]34 (some centres undefined) | 4.3 | 4.3 | 1.19 | 1.19 | 0.2 | > 0.2 | 3.3 | 3.7 | 3.3 | 3.7 | 0.2 | < 0.2 | 4.4 | 4.2 | 2 | < 0.2 | 4.1 | 4.4 | 0.2 | 0.2
4 | C=CC[N+]12CC[C@@]34c5cc(OC)c(OC)cc5N5C(=O)C[C@@H]6OCC=C(C1)[C@H](C[C@@H]32)[C@@H]6[C@H]54 (some centres undefined) | 4.6 | 4.5 | 1.19 | 0.8 | 0.8 | 2 | 3.5 | 3.8 |  | 3.8 | 1.19 | 0.8 | 4.7 | 4.5 | 2 | 0.8 | 4.2 | 4.4 | 0.8 | 0.8
5 | O=C1C[C@@H]2OCC=C3C[N+]4(CC5CCCCC5)CC[C@]56c7ccccc7N1[C@H]5[C@H]2[C@H]3C[C@@H]64 (some centres undefined) | 4.8 | 4.5 | 2 | < 0.2 | 2 | < 0.2 | 4.1 | 4 |  |  |  |  | 5.5 | < 4.9 | > 2 | < 0.2 | 4.8 | < 4.6 | 2 | < 0.2
6 | C=CC[N+]12CC[C@@]34c5ccccc5N5/C=C6/[C@H]7C[C@H]8[C@@]9(CC[N@@+]8(CC=C)C/C7=C/CO)c7ccccc7N(/C=C(/[C@@H](C[C@@H]31)/C(=C\CO)C2)[C@H]54)[C@@H]69 (some centres undefined) | 4.7 | 4.7 | 1.19 | < 0.2 | 0.8 | 0.8 | 3.5 | < 4 |  |  |  |  | 6.5 | 6 | > 2 | < 0.2 | 4.5 | 4.9 | 0.8 | < 0.2
7 | O=C1C[C@@H]2OCC=C3C[N+]4(CCc5ccccc5)CC[C@]56c7ccccc7N1[C@H]5[C@H]2[C@H]3C[C@@H]64 (some centres undefined) | 5.5 | 5.2 | 2 | < 0.2 | 0.8 | < 0.2 | 4.6 | 4.8 |  |  |  |  | 5.7 | 5.3 | > 2 | < 0.2 | 4.9 | 4.9 | 1.19 | < 0.2
8 | N#CC[N+]12CC[C@@]34c5ccccc5N5C(=O)C[C@@H]6OCC=C(C1)[C@H](C[C@@H]32)[C@@H]6[C@H]54 (some centres undefined) | 4.8 | < 4.4 | > 2 | 0.8 | 2 | 0.8 | 4.2 | < 3.9 |  |  |  |  | 5.1 | 4.5 | > 2 | < 0.2 | 4.3 | < 4 | 2 | 0.8
9 | N[N+]12CC[C@@]34c5ccccc5N5C(=O)C[C@@H]6OCC=C(C1)[C@H](C[C@@H]32)[C@@H]6[C@H]54 (some centres undefined) | 4.9 | < 4.4 | > 2 | 0.8 | 2 | 0.8 | 4.5 | < 4.4 |  |  |  |  | 5.4 | < 4.8 | > 2 | 0.8 | 4.7 | 4.3 | 2 | 0.8
